Series [1] relates to Brain. The experiment in a line: (§1) Metabolic stability in rat brain homogenate assessed as half life by HPLC. The class given is ADME, tissue-based. An outline of the steps:
(§2)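 Prodrug incubated at 37 °C in rat brain homogenate diluted to 20% (v/v), or in liver homogenate diluted to 50% (v/v), in isotonic 0.16 M phosphate buffer, pH 7.4. Aliquots quenched with acetonitrile and centrifuged; remaining prodrug and released parent drug measured by HPLC. Pseudo-first-order t1/2 reported; mean ± sd, n = 3.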

The nature of series [2]: Chemical stability in aqueous phosphate buffer at pH 7.4 assessed as half life by HPLC. In kind it is physicochemical. Put shortly: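 Prodrug dissolved in preheated 0.16 M phosphate buffer, pH 7.4, ionic strength 0.5, held at 37 °C in a water bath. Samples taken at intervals and remaining prodrug measured by HPLC. Pseudo-first-order t1/2 taken from the slope of log remaining prodrug versus time; mean ± sd, n = 2.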

Series [3] deals with T1, Solute carrier family 2, facilitated glucose transporter member 1 (Rattus norvegicus) (UniProt P11167).
T1 sequence (whole entry): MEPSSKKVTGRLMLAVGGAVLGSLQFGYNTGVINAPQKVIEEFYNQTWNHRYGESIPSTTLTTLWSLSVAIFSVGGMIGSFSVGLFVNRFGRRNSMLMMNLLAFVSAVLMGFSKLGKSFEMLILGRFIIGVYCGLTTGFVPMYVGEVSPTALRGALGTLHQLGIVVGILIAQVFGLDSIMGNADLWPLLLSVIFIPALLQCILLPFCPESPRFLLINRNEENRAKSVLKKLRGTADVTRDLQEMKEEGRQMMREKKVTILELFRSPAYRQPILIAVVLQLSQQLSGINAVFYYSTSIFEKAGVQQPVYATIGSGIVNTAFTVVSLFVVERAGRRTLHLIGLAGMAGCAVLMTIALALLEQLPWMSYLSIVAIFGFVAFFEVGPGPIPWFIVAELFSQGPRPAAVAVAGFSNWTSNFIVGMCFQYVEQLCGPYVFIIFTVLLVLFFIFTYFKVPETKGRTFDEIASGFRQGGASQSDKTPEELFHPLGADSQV
The experiment in a line: Inhibition of GluT1-mediated [14C]D-glucose uptake in Wistar rat brain at 20 mM by perfusion technique.

The target of series [4] is T2, Solute carrier family 2, facilitated glucose transporter member 1 (Rattus norvegicus, UniProt P11167).
T2 sequence (P11167 whole entry): T1 sequence (whole entry)
The experiment in a line: (§3) Inhibition of GluT1-mediated [14C]D-glucose uptake in Wistar rat brain by perfusion technique. An outline of the steps:
(§4)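 Rat brain PA product of 0.2 µCi/mL [14C]D-glucose measured by in situ perfusion with prodrug co-perfused at concentrations from 0.1 to 1000 µM or 0.01 to 80 µM. IC50 obtained by nonlinear regression; mean ± sd, n = 2.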

Series [5] deals with T1, Solute carrier family 2, facilitated glucose transporter member 1 (Rattus norvegicus). Described as §3. An outline of the steps:
as §4

The subject of series [6] is Brain. The experiment in a line: Drug uptake in Wistar rat brain at 150 uM by perfusion technique. In kind it is ADME, tissue-based. The note with it: in vivo. Put shortly: (§5)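 In situ brain perfusion via the right common carotid artery in adult male Wistar rats (200-230 g) under ketamine/xylazine ip. Prodrug in perfusion medium with 1% DMSO, pH 7.4, perfused 60 s at 37 °C, then washed with cold (5 °C) prodrug-free medium for 30 s. Brain hemisphere analysed by HPLC; uptake in pmol/mg/min, mean ± sd, n = 3.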

For series [7], the target named is T1, Solute carrier family 2, facilitated glucose transporter member 1 (Rattus norvegicus). The experiment in a line: Inhibition of GluT1-mediated [14C]D-glucose uptake in Wistar rat brain at 80 uM after 30 seconds perfusion measured after drug washout from brain capillary 30 seconds before [14C]D-glucose challenge. An outline of the steps:
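Reversibility test in male Wistar rats. Brain perfused first with prodrug at 80 µM for 30 s, then with prodrug-free medium for 30 s to wash the capillaries, then with 0.2 µCi/mL [14C]D-glucose for 30 s. PA product of [14C]D-glucose then determined.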

Series [8] concerns Brain. The experiment in a line: Drug uptake in Wistar rat brain at 150 uM by perfusion technique […]. The class given is ADME, tissue-based. The settings on record: in vivo. Put shortly: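 Carrier-mediated uptake blocked nonspecifically by cold in male Wistar rats. Capillaries first washed 30 s with 5 °C prodrug-free medium, then perfused 60 s with 5 °C prodrug solution at 150 µM, then washed again with cold medium. Brain prodrug measured by HPLC; mean ± sd, n = 3.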

Series [9] concerns the target T1, Solute carrier family 2, facilitated glucose transporter member 1 (Rattus norvegicus). The experiment in a line: Inhibition of GluT1-mediated [14C]D-glucose uptake in Wistar rat brain at 80 uM by perfusion technique.
Series [10] relates to Brain. The experiment in a line: Drug uptake in Wistar rat brain at 150 uM by perfusion technique in presence of D-glucose. The note with it: in vivo. The class given is ADME, tissue-based. An outline of the steps:
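Male Wistar rats, in situ carotid brain perfusion. Prodrug at 150 µM given for 60 s at 37 °C in perfusion medium (1% DMSO, pH 7.4) with 50 mM D-glucose added, followed by a 30 s cold prodrug-free wash. Brain prodrug measured by HPLC; uptake in pmol/mg/min, mean ± sd, n = 3.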

The nature of series [11]: as §1. The class given is ADME, tissue-based. Put shortly:
as §2

A short description of series [12]: Metabolic stability in rat liver homogenate assessed as half life by HPLC. The class given is ADME, tissue-based. An outline of the steps:
as §2

Series [13] has as its system Brain. The experiment in a line: Drug uptake in Wistar rat brain at 3500 uM by perfusion technique. In kind it is ADME, tissue-based. The settings on record: in vivo. An outline of the steps:
as §5

Series [14] relates to Brain. The experiment in a line: Drug uptake in Wistar rat brain at 15000 uM by perfusion technique. In kind it is ADME, tissue-based. The settings on record: in vivo. An outline of the steps: as §5
For series [15], the system named is Brain. The experiment in a line: Drug uptake in Wistar rat brain at 1000 uM by perfusion technique. The class given is ADME, tissue-based. The settings on record: in vivo. Put shortly:
as §5

The test system of series [16] is Brain. The experiment in a line: Drug uptake in Wistar rat brain at 450 uM by perfusion technique. The note with it: in vivo. In kind it is ADME, tissue-based. Put shortly:
as §5

The structures appear in SMILES notation.

As usually defined, the half-life is the time in which the quantity being followed falls by half. On to `COc1ccc2c(c1)c(CC(=O)OCC(=O)OC[C@H]1O[C@@H](O)[C@H](O)[C@@H](O)[C@@H]1O)c(C)n2C(=O)c1ccc(Cl)cc1`, for which the Activity entry in the series on Brain [1] was “Unstable”. Further, the half-life in series [2] was 3 h.
What is called inhibition is the drop in the measured response relative to a control, in per cent. As for `OC[C@H]1OC(O)[C@H](O)[C@@H](O)[C@@H]1O` (some centres not stated), in [3], the inhibition was 73.8%.
As to `COc1ccc2c(c1)c(CC(=O)OC(C)C(=O)OC[C@H]1O[C@@H](O)[C@H](O)[C@@H](O)[C@@H]1O)c(C)n2C(=O)c1ccc(Cl)cc1` (some centres not stated), the Activity result in the series with Brain [1] is recorded as “Unstable”. Further, in [2], the half-life is 9.5 h.
What is called IC50 is the concentration that gives 50% inhibition. A lower IC50 goes with higher potency. With `COc1ccc2c(c1)c(CC(=O)OC[C@H]1O[C@@H](O)[C@H](O)[C@@H](O)[C@@H]1O)c(C)n2C(=O)c1ccc(Cl)cc1`, the IC50 in series [4] was found to be 0.71 µM. In addition, the Activity result in series [5] is “Dose-dependent effect”. Further, in [2], the half-life is 40.5 h. The Drug uptake with Brain [6] amounted to 1.993 pmol/mg/min; with Brain [8], 0.599 pmol/mg/min; with Brain [10], 1.806 pmol/mg/min. The compound further gave a PA in series [7] of 0.0032 mL/s/g. Moreover, the inhibition in series [9] was 96.7%.
As to `CC(C(=O)OC[C@H]1O[C@@H](O)[C@H](O)[C@@H](O)[C@@H]1O)c1cccc(C(=O)c2ccccc2)c1` (some centres not stated), the half-life in series [11] was 0.725 h; in [2], 88.5 h; in [12], 8.6 min. In [4], this compound displayed an IC50 of 32.9 µM. Besides, the Activity result in series [5] was “Dose-dependent effect”. The Drug uptake is 1.33 pmol/mg/min with Brain [6]; 0.515 pmol/mg/min with Brain [8]; 0.513 pmol/mg/min in the series with Brain [10]; 20.77 pmol/mg/min in the series with Brain [13]; 93.21 pmol/mg/min in the series with Brain [14]; 7.78 pmol/mg/min in the series on Brain [15]. Besides, the Drug uptake with Brain [16] came out at 3.55 pmol/mg/min. Also, the PA in series [7] amounted to 0.0033 mL/s/g. The compound further showed an inhibition in [9] of 75.5%.

These data come from ChEMBL document CHEMBL1138513, “Glucose promoiety enables glucose transporter mediated brain uptake of ketoprofen and indomethacin prodrugs in rats” (J Med Chem, 2009).
